# miR122 inh: inhibitors of miR-122 in Huh7 cells | Huh7 miR-122 Renilla luciferase sensor, 48 h; neutral wells = 0, positive control = 100 | actives 0.3% (n = 340,000) | activation (reporter increase), % at 12.5 µM;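 active means mean replicate activation score at least 90 and every replicate individually at or above 90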;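 further: higher luciferase means less miR-122 activity so hits act as miR-122 inhibitors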
# PDI inh: PDI (human) enzyme inhibition. actives 0.052% (n = 350,000). PDI insulin aggregation turbidity, A650, 90 min. inhibition, % at 10 µM;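 active means mean inhibition across replicates of 30% or more, whatever share of single replicates reach that level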
# Target sequence (P07237 whole entry, looked up): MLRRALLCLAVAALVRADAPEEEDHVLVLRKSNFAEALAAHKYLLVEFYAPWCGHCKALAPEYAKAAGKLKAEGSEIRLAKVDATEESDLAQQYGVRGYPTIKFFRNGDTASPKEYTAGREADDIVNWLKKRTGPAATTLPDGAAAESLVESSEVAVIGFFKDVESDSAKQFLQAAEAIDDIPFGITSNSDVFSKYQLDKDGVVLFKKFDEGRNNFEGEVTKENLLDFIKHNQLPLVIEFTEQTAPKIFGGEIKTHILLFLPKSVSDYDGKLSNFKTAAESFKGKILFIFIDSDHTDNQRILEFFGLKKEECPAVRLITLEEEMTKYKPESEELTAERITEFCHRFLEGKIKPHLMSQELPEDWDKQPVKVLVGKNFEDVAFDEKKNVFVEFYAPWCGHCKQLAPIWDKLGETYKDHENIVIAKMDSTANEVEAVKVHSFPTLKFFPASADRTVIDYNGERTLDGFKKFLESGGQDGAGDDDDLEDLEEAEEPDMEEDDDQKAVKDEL
# Cneo AK release: Cryptococcus neoformans lysis via adenylate kinase release; actives 0.2% (n = 360,000); lysis activity, % at 15 µM; C. neoformans lysis, adenylate kinase release luminescence, 4 h; normalised: neutral wells 0, clomiphene wells 100; AID 651654;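 active means mean lysis activity across replicates of at least 80%, whatever share of replicates individually reach that level; inactive means mean lysis activity below 80%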
#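 Material – Cryptococcus neoformans yeast cells · Quantity – 5 × 10^6 yeast cells/mL · Buffer or medium – YPD medium · Compound – single dose · Timing – 4 h static compound exposure, 37 °C, read 1 h post-reagent · Signal – adenylate kinase release luminescence · Read-out basis – lysis from increased AK signal · Benchmarks – Clomiphene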
# ERp5 block: inhibitors of human ERp5; Q15084; ERp5 insulin aggregation, absorbance 650 nm, 90 min; inhibition, % at 9.99 µM; actives 0.05% (n = 350,000); AID 651711;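 active means mean replicate inhibition above about 25%, with every replicate also reaching it, limit read from the data, passing the limit was not always enough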
# PglD DTNB: PglD (C. jejuni) enzyme inhibition; purified PglD enzyme, DTNB colorimetric CoA detection; inhibition, % at 12.5 µM; actives 0.098% (n = 360,000); AID 602405; in the data active means inhibition above about 16%, passing the limit was not always enough
# PvdQ acylase: P. aeruginosa PvdQ acylase inhibition; purified PvdQ acylase, fluorescence plate reader; actives 0.063% (n = 340,000); inhibition, % at 10 µM; in the data active means inhibition above about 30%, passing the limit was not always enough;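 further: 0% = vehicle neutral wells and 100% = reference inhibitor wells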
# Starred values were filed as active, the others as inactive; · = no result given; [ ] = remark or other dose. Sampled rows, rich in hits. Any-hit rate of the full collection: about 0.58%.
SMILES,miR122 inh,PDI inh,Cneo AK release,ERp5 block,PglD DTNB,PvdQ acylase
C[C@@H]1CCCCO[C@@H](CN(C)Cc2ccc3c(c2)OCO3)[C@@H](C)CN([C@H](C)CO)C(=O)c2cc(NS(=O)(=O)c3ccc(F)cc3)ccc2O1,-2[16.7 µM],·,113*,0,-4,·
Cc1ccc(S(=O)(=O)Nc2cc3c4c(c2)C(C)C(=O)N4CCC3)cc1 (configuration not stated),-7,-5,-1,-1,-2,9
C[C@H](CO)N1C[C@H](C)[C@H](CN(C)Cc2ccc(C(=O)Nc3ccccc3N)cc2)Oc2ccc(NC(=O)CCC(F)(F)F)cc2CC1=O,98*[16.7 µM],·,2,0,-3,·
Cc1ccc(NC(=S)NCc2ccc3c(c2)OCO3)cc1C,·,-13,·,-1,·,14
CCCN(C)C[C@@H]1Oc2cc(-c3cncnc3)ccc2S(=O)(=O)N([C@@H](C)CO)C[C@@H]1C,·,·,·,·,16*,·
Cc1ccc(S(=O)(=O)NCC(=O)OCc2nnc(-c3ccccc3)o2)cc1C,-3,7,-3,·,4,-1
C[C@@H]1CCCCO[C@@H](CN(C)CC2CCCCC2)[C@@H](C)CN([C@H](C)CO)C(=O)c2cc(NC(=O)CCC(F)(F)F)ccc2O1,104*[16.7 µM],·,-28,·,0,·
C[C@@H]1CN([C@H](C)CO)C(=O)c2cc(NC(=O)CCC(F)(F)F)ccc2O[C@@H](C)CCCCO[C@@H]1CN(C)C(=O)NC1CCCCC1,2[16.7 µM],·,0,0,1,·
O=C(C[C@@H]1C[C@@H]2c3cc(NC(=O)NC4CCCCC4)ccc3O[C@@H]2[C@H](CO)O1)NCc1cccnc1,-2[16.7 µM],·,-2,-5,0,·
C/C=C/c1ccc([C@@H]2[C@@H](CO)N(C(=O)CC)[C@@H]2CNC(=O)C2CC2)cc1,-6[16.7 µM],·,1,3,-3,·
O=C(C[C@H]1C[C@H]2c3cc(NC(=O)C4CCC4)ccc3O[C@H]2[C@@H](CO)O1)NCc1cccc(F)c1,5[16.7 µM],·,94*,-3,5,·
C[C@@H]1CN([C@@H](C)CO)C(=O)c2cc(N(C)C)ccc2O[C@@H]1CN(C)C(=O)Nc1ccc(C(F)(F)F)cc1,3[16.7 µM],·,117*,-2,-6,·
CCCNC(=O)N1C[C@@H](O)COC[C@@H]2O[C@@H](CC(=O)N3CCOCC3)CC[C@H]21,-2[16.7 µM],·,3,-3,3,·
Cc1ccc(-c2ccc(C3[C@@H]4CN(S(=O)(=O)c5cccc(C)c5)C[C@H]3N4)cc2)cc1 (some centres not stated),·,·,·,-3,·,·
C[C@H]1CN([C@@H](C)CO)C(=O)c2c(c3ccccc3n2C)-c2ccccc2CO[C@H]1CN(C)C(=O)C1CC1,·,·,-1,-1,2,·
CCCOc1ccc(C(=O)CCC(=O)OCC(=O)Nc2cccc(S(N)(=O)=O)c2)cc1,-10,-1,-6,4,2,49*
Cc1ccccc1-c1nc(-c2ccc(Br)o2)no1,4,2,0,1,-1,-13
O=C(Nc1ccc2c(c1)OCO2)N[C@H]1CC[C@@H](CCNC(=O)C2CC2)O[C@@H]1CO,-5[16.7 µM],·,-4,0,0,·
C[C@H]1CN([C@@H](C)CO)C(=O)c2cc(C3=CCCCC3)cnc2O[C@@H]1CN(C)C(=O)Cc1cccnc1,5[16.7 µM],·,0,3,1,·
Cc1cc(Cn2nnc3ccccc32)c(O)c(C(C)(C)C)c1,134*,4,-1,-3,2,4
COc1ccccc1CNC(=O)C[C@H]1C[C@@H]2c3cc(NC(=O)NC4CCCC4)ccc3O[C@@H]2[C@@H](CO)O1,2[16.7 µM],·,56,-2,-1,·
CCOC(=O)C1(CCOc2ccccc2)CCN(Cc2ccc(O)c(OC)c2)CC1,-3,1,2,2,5,-11
CC(=O)Nc1ccc2c(c1)C(=O)N(C)[C@H]1CC[C@H](CC(=O)NCC3CC3)O[C@@H]1CO2,-7[16.7 µM],·,-3,91*,-5,·
O=c1[nH]c(CCl)nc2cc(-c3ccc(F)cc3)sc12,-2,43*,-3,2,5,2
CCOC(=O)c1[nH]c(C)c(C(=O)OC)c1C,·,-5,·,8,·,1
SMILES,miR122 inh,PDI inh,Cneo AK release,ERp5 block,PglD DTNB,PvdQ acylase
C[C@@H]1CN([C@H](C)CO)C(=O)c2cc(N(C)C)ccc2O[C@@H]1CN(C)S(=O)(=O)c1ccc(Cl)cc1,98*[16.7 µM],·,-3,0,4,·
O=C(C[C@H]1CC[C@H]2[C@@H](COC[C@@H](O)CN2S(=O)(=O)c2ccc(F)cc2)O1)NCc1ccncn1,-3[16.7 µM],·,-1,-5,-4,·
Cc1ccc(S(=O)(=O)N2CC[C@@H]3[C@H](CO)Nc4ccc(-c5ccccc5F)cc4[C@@H]32)cc1,62[16.7 µM],·,90*,2,3,·
Cc1ccc(CN(C#N)c2nc(C)cc(C)n2)cc1,-3,1,0,·,7,12
CC(C)NC(=O)Nc1ccc2c(c1)CC(=O)N([C@H](C)CO)C[C@H](C)[C@H](CN(C)Cc1ccc(C(=O)Nc3ccccc3N)cc1)O2,114*[16.7 µM],·,·,-1,·,·
COc1ccc(N2CC(O)=C(c3nc4ccccc4s3)C2=N)c(OC)c1,102*,0,2,·,1,0
COc1ccc(S(=O)(=O)Nc2cccc3c2O[C@H](CN(C)Cc2ccc(Oc4ccccc4)cc2)[C@H](C)CN([C@@H](C)CO)C3=O)cc1,34[16.7 µM],·,6,-6,-1,·
CCOc1ccc(NC(=O)c2cnccn2)cc1,-5,0,-6,·,-8,0
COc1ccc(S(=O)(=O)Nc2cccc3c2O[C@@H](CN(C)Cc2ccc(C(F)(F)F)cc2)[C@@H](C)CN([C@@H](C)CO)C3=O)cc1,28[16.7 µM],·,3,7,0,·
C[C@H]1CN([C@@H](C)CO)C(=O)Cc2cc(NC(=O)C3CCCCC3)ccc2O[C@H]1CN(C)Cc1ccccc1,-1[16.7 µM],·,-3,0,-1,·
C[C@H]1CCCCO[C@H](CN(C)Cc2ccccc2)[C@@H](C)CN([C@@H](C)CO)C(=O)c2cc(NC(=O)c3ccncc3)ccc2O1,19[16.7 µM],·,-1,4,-3,·
CC(C)NC(=O)Nc1ccc2c(c1)C(=O)N([C@@H](C)CO)C[C@@H](C)[C@@H](CN(C)C(=O)c1ccncc1)OCCCC[C@@H](C)O2,7[16.7 µM],·,111*,3,2,·
C[C@H](CO)N1C[C@H](C)[C@H](CN(C)Cc2ccc(C(=O)O)cc2)Oc2ccc(NC(=O)C3CC3)cc2CC1=O,26[16.7 µM],·,44,8,1,·
C[C@H](CO)N1C[C@H](C)[C@H](CN(C)Cc2ccccc2)OCCCC[C@H](C)Oc2ccc(NS(=O)(=O)c3cccs3)cc2C1=O,-4[16.7 µM],·,91*,-1,0,·
CS(=O)(=O)N1N=C(c2ccc(Cl)cc2)CC1c1cccs1 (configuration not stated),126*,-1,1,·,-1,2
COc1cccc(S(=O)(=O)Nc2ccc3c(c2)[C@@H]2C[C@@H](CC(=O)NCc4cccc(F)c4)O[C@H](CO)[C@@H]2O3)c1,9[16.7 µM],·,106*,-5,-5,·
CC(C)(C)C(=O)Nc1cc(S(=O)(=O)Nc2ccc(Cl)cc2)ccc1O,167*,14,·,1,·,7
CN1C(=O)c2cc(NC(=O)Cc3ccccc3)ccc2OC[C@@H]2O[C@H](CC(=O)NC3CCC3)CC[C@@H]21,125*[16.7 µM],·,-3,0,0,·

# High-throughput results as filed in PubChem.
